Assay results of several laboratories.
Protocols differ between the studies behind these lines.
Target: Dual specificity protein kinase CLK4 (CLK4, Homo sapiens, UniProt Q9HAZ1)

| Compound | read-out | mode | method | concentration | measurement | result |
| --- | --- | --- | --- | --- | --- | --- |
| COc1ncccc1-c1cnn2ccc(N3CCN(C(=O)OC(C)C)CC3)nc12 | binding |  | competition with immobilised ligand | 1 µM | remaining binding | 98% |
| COc1cc(Nc2ncc(F)c(Nc3ccc4c(n3)NC(=O)C(C)(C)O4)n2)cc(OC)c1OC | binding |  | competition with immobilised ligand | 10 µM | inhibition | 85% |
| Cn1cncc1[C@@](O)(COc1ccc(C#N)cc1-c1ccc(OC(F)(F)F)cc1)c1ccc(C#N)cc1 | cell-free assay |  | competition with immobilised ligand | 1 µM | remaining binding | 96% |
| Cc1nn(C)cc1-c1nc2c(N3CCN(Cc4ccc(Cl)cc4)CC3)c(Cl)cnc2[nH]1 | binding |  | competition with immobilised ligand | 1 µM | remaining binding | 100% |
| Nc1ncc(-c2nc(N3CCOCC3)nc(N3CCOCC3)n2)c(C(F)F)n1 | binding |  | competition with immobilised ligand | 10 µM | remaining binding | 30% |
| CC(C)(C)c1cc(C=C(C#N)C#N)cc(Br)c1O | enzyme activity | inhibitor |  | 0.5 µM | remaining activity | 88.6% |
| C#Cc1n[nH]c2c(-c3cn([C@@H](C)c4ccccn4)c(=O)[nH]c3=O)cc(F)cc12 | enzyme activity | inhibitor |  | 0.1 µM | inhibition | 8.9% |
| O=c1[nH]c2ccccc2n1C1CCN(Cc2ccc(-c3[nH]c4cc5ncnc5cc4nc3-c3ccccc3)cc2)CC1 | cell-free assay |  |  | 0.5 µM | remaining signal | 92.8% |
| C#Cc1n[nH]c2c(-c3cn([C@@H](C)c4ccccc4)c(=O)[nH]c3=O)cc(F)cc12 | enzyme activity | inhibitor |  | 0.1 µM | inhibition | -0.9% |
